ChEMBL document CHEMBL1132870, “Solid-phase parallel synthesis of azarene pyrrolidinones as factor Xa inhibitors” (Bioorg Med Chem Lett, 2000)

Key:
[1] = molecular target: T1, Coagulation factor X (Oryctolagus cuniculus) (UniProt O19045); test: Inhibitory activity against coagulation factor X at a concentration of 1 uM
T1 sequence (whole entry): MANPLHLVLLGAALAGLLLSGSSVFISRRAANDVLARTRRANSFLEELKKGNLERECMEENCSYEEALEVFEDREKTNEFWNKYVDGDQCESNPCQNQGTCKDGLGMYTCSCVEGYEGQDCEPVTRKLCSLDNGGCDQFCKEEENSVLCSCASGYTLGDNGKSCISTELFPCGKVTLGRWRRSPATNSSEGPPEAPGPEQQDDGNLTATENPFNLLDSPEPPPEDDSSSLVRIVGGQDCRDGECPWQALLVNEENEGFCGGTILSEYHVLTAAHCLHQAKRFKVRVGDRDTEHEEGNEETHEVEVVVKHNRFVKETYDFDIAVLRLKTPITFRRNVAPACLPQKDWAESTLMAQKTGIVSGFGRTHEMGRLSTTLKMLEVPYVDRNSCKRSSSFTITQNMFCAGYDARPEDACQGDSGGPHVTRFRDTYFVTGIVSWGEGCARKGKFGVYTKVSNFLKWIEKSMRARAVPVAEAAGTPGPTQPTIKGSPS
In short: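 Triplicate screen. DMSO stocks were diluted to 1 µM final inhibitor in 0.05 M Tris, 0.15 M NaCl, 0.1% PEG-8000, pH 7.5. Incubated 30 min at rt with 1 nM fXa, then 200 µM Spectrozyme chromogenic substrate added. Initial rates read at 405 nm over 5 min in kinetic mode; % inhibition reported.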

[2] = molecular target: T1, Coagulation factor X (Oryctolagus cuniculus); test: Compound was tested for its inhibitory activity against Coagulation factor X at a concentration of 0.5 uM
[3] = molecular target: T1, Coagulation factor X (Oryctolagus cuniculus); test: Compound was tested for its inhibitory activity against Coagulation factor X at a concentration of 0.4 uM
[4] = molecular target: T1, Coagulation factor X (Oryctolagus cuniculus); test: Compound was tested for its inhibitory activity against Coagulation factor X at a concentration of 0.1 uM
[5] = molecular target: T1, Coagulation factor X (Oryctolagus cuniculus); test: Compound was tested for its inhibitory activity against Coagulation factor X at a concentration of 0.3 uM
[6] = molecular target: T1, Coagulation factor X (Oryctolagus cuniculus); test: Compound was tested for its inhibitory activity against Coagulation factor X at a concentration of 0.7 uM
[7] = molecular target: T1, Coagulation factor X (Oryctolagus cuniculus); test: Compound was tested for its inhibitory activity against Coagulation factor X at a concentration of 0.2 uM

Row | Compound | inhibition [1] [%] | further results
1 | O=C1[C@@H](NS(=O)(=O)c2cc3ccc(Cl)cc3s2)CCN1Cc1cc2c[nH]ccc-2n1 | – | inhibition [2]: 53%
2 | O=C1[C@@H](NS(=O)(=O)c2cc3ccc(Cl)cc3s2)CCN1Cc1cc2[nH]cccc-2n1 | – | inhibition [2]: 64%
3 | O=C1[C@@H](NS(=O)(=O)c2ccc(-c3ccon3)s2)CCN1Cc1cc2c[nH]ccc-2n1 | 17 | –
4 | O=C1[C@@H](NS(=O)(=O)c2ccc(-c3ccon3)s2)CCN1CCNc1ccncc1 | 22 | –
5 | O=C1[C@@H](NS(=O)(=O)c2cc3nc(Cl)ccc3s2)CCN1CCNc1ccncc1 | – | inhibition [3]: 50%
6 | O=C1[C@@H](NS(=O)(=O)c2cc3ccc(Cl)nc3s2)CCN1Cc1cc2c[nH]ccc-2n1 | 51 | –
7 | O=C1[C@@H](NS(=O)(=O)c2cc3ccnc(Cl)c3s2)CCN1Cc1cc2c[nH]ccc-2n1 | 25 | –
8 | O=C1[C@@H](NS(=O)(=O)c2ccc(-c3ccncc3)s2)CCN1Cc1cc2cc[nH]cc-2n1 | 50 | –
9 | O=C1[C@@H](NS(=O)(=O)c2ccc(-c3ccon3)s2)CCN1Cc1cc2cc[nH]cc-2n1 | 49 | –
10 | O=C1[C@@H](NS(=O)(=O)c2ccc(-c3ccncc3)s2)CCN1Cc1cc2c[nH]ccc-2n1 | 21 | –
11 | O=C1[C@@H](NS(=O)(=O)c2cc3ncccc3s2)CCN1Cc1cc2c[nH]ccc-2n1 | 61 | –
12 | O=C1[C@@H](NS(=O)(=O)c2ccc(-c3ccc(Cl)s3)s2)CCN1Cc1cc2c[nH]ccc-2n1 | – | inhibition [4]: 62%
13 | O=C1[C@@H](NS(=O)(=O)c2ccc(-c3ccc(Cl)s3)s2)CCN1CCNc1ccncc1 | – | inhibition [4]: 77%
14 | O=C1[C@@H](NS(=O)(=O)c2ccc(-c3ccc(Cl)s3)s2)CCN1Cc1cc2cc[nH]cc-2n1 | – | inhibition [5]: 53%
15 | CC(C)(C)c1ccc(S(=O)(=O)N[C@H]2CCN(Cc3cc4cc[nH]cc-4n3)C2=O)cc1 | 57 | –
16 | O=C1[C@@H](NS(=O)(=O)c2cc3nc(Cl)ccc3s2)CCN1Cc1cc2[nH]cccc-2n1 | – | inhibition [2]: 48%
17 | O=C1[C@@H](NS(=O)(=O)c2cc3ccc(Cl)nc3s2)CCN1CCNc1ccncc1 | – | inhibition [4]: 53%
18 | O=C1[C@@H](NS(=O)(=O)c2cc3cccnc3s2)CCN1Cc1cc2c[nH]ccc-2n1 | 18 | –
19 | CC(C)(C)c1ccc(S(=O)(=O)N[C@H]2CCN(Cc3cc4c[nH]ccc-4n3)C2=O)cc1 | 14 | –
20 | O=C1[C@@H](NS(=O)(=O)c2ccc(-c3ccccn3)s2)CCN1Cc1cc2c[nH]ccc-2n1 | 11 | –
21 | O=C1[C@@H](NS(=O)(=O)c2cc3c(Cl)nccc3s2)CCN1CCNc1ccncc1 | 39 | –

Row | Compound | inhibition [1] [%] | further results
22 | O=C1[C@@H](NS(=O)(=O)c2cc3ncccc3s2)CCN1Cc1cc2cc[nH]cc-2n1 | – | inhibition [4]: 52%
23 | O=C1[C@@H](NS(=O)(=O)c2cc3ncccc3s2)CCN1Cc1cc2[nH]cccc-2n1 | – | inhibition [5]: 58%
24 | O=C1[C@@H](NS(=O)(=O)c2cc3ccc(Cl)cc3s2)CCN1CCNc1ccncc1 | – | inhibition [4]: 57%
25 | O=C1[C@@H](NS(=O)(=O)c2cc3c(Cl)nccc3s2)CCN1Cc1cc2c[nH]ccc-2n1 | 35 | –
26 | Cc1c(S(=O)(=O)N[C@H]2CCN(CCNc3ccncc3)C2=O)sc2cc(Cl)ccc12 | – | inhibition [2]: 47%
27 | O=C1[C@@H](NS(=O)(=O)c2cc3ccc(Cl)nc3s2)CCN1Cc1cc2cc[nH]cc-2n1 | 50 | –
28 | O=C1[C@@H](NS(=O)(=O)c2ccc(-c3ccncc3)s2)CCN1CCNc1ccncc1 | 41 | –
29 | O=C1[C@@H](NS(=O)(=O)c2nc3cc(Cl)ccc3[nH]2)CCN1Cc1cc2c[nH]ccc-2n1 | 31 | –
30 | O=C1[C@@H](NS(=O)(=O)c2nc3cc(Cl)ccc3[nH]2)CCN1CCNc1ccncc1 | 29 | –
31 | O=C1[C@@H](NS(=O)(=O)c2cc3ncccc3s2)CCN1CCNc1ccncc1 | – | inhibition [6]: 50%
32 | O=C1[C@@H](NS(=O)(=O)c2cc3c(Cl)nccc3s2)CCN1Cc1cc2[nH]cccc-2n1 | – | inhibition [2]: 50%
33 | O=C1[C@@H](NS(=O)(=O)c2cc3cccnc3s2)CCN1CCNc1ccncc1 | 23 | –
34 | CC(C)(C)c1ccc(S(=O)(=O)N[C@H]2CCN(CCNc3ccncc3)C2=O)cc1 | 14 | –
35 | O=C1[C@@H](NS(=O)(=O)c2cc3c(Cl)nccc3s2)CCN1Cc1cc2cc[nH]cc-2n1 | – | inhibition [7]: 52%
36 | O=C1[C@@H](NS(=O)(=O)c2cc3cccnc3s2)CCN1Cc1cc2cc[nH]cc-2n1 | – | inhibition [2]: 43%
37 | O=C1[C@@H](NS(=O)(=O)c2cc3ccnc(Cl)c3s2)CCN1Cc1cc2cc[nH]cc-2n1 | – | inhibition [2]: 48%
38 | O=C1[C@@H](NS(=O)(=O)c2cc3ccc(Cl)cc3s2)CCN1Cc1cc2cc[nH]cc-2n1 | – | inhibition [4]: 50%
39 | O=C1[C@@H](NS(=O)(=O)c2ccc(-c3ccccn3)s2)CCN1CCNc1ccncc1 | 18 | –
40 | O=C1[C@@H](NS(=O)(=O)c2ccc(-c3ccccn3)s2)CCN1Cc1cc2cc[nH]cc-2n1 | 17 | –
41 | O=C1[C@@H](NS(=O)(=O)c2cc3ccnc(Cl)c3s2)CCN1CCNc1ccncc1 | 23 | –

Further lines, with some results ahead:

Row | inhibition [1] [%] | Compound | further results
42 | 22 | CC(C)(C)c1ccc(S(=O)(=O)N[C@H]2CCN(Cc3cc4[nH]cccc-4n3)C2=O)cc1 | –
43 | 23 | O=C1[C@@H](NS(=O)(=O)c2cc3ccc(Cl)nc3s2)CCN1Cc1cc2[nH]cccc-2n1 | –
44 | 58 | O=C1[C@@H](NS(=O)(=O)c2cc3nc(Cl)ccc3s2)CCN1Cc1cc2c[nH]ccc-2n1 | –
45 | 40 | Cc1c(S(=O)(=O)N[C@H]2CCN(Cc3cc4[nH]cccc-4n3)C2=O)sc2ccc(Cl)cc12 | –
46 | 37 | Cc1c(S(=O)(=O)N[C@H]2CCN(Cc3cc4c[nH]ccc-4n3)C2=O)sc2ccc(Cl)cc12 | –
47 | 44 | O=C1[C@@H](NS(=O)(=O)c2cc3cccnc3s2)CCN1Cc1cc2[nH]cccc-2n1 | –
48 | 35 | O=C1[C@@H](NS(=O)(=O)c2ccc(-c3ccncc3)s2)CCN1Cc1cc2[nH]cccc-2n1 | –
49 | 14 | O=C1[C@@H](NS(=O)(=O)c2nc3cc(Cl)ccc3[nH]2)CCN1Cc1cc2[nH]cccc-2n1 | –
50 | 31 | O=C1[C@@H](NS(=O)(=O)c2ccc(-c3ccon3)s2)CCN1Cc1cc2[nH]cccc-2n1 | –
51 | 8 | O=C1[C@@H](NS(=O)(=O)c2ccc(-c3ccccn3)s2)CCN1Cc1cc2[nH]cccc-2n1 | –
52 | 21 | O=C1[C@@H](NS(=O)(=O)c2nc3cc(Cl)ccc3[nH]2)CCN1Cc1cc2cc[nH]cc-2n1 | –
53 | 42 | O=C1[C@@H](NS(=O)(=O)c2ccc(-c3ccc(Cl)s3)s2)CCN1Cc1cc2[nH]cccc-2n1 | –
54 | 45 | O=C1[C@@H](NS(=O)(=O)c2cc3ccnc(Cl)c3s2)CCN1Cc1cc2[nH]cccc-2n1 | –
